Data: ChEMBL document CHEMBL4680084, “New β-Lactam Derivatives Modulate Cell Adhesion and Signaling Mediated by RGD-Binding and Leukocyte Integrins” (J Med Chem, 2016)
The source made the active and inactive calls. The rule behind the calls is not given here.

Tests used:
[1] = test system: HT-29; assay: Toxicity in human HT-29 cells assessed as induction of cell necrosis and/or apoptosis incubated for 3 hrs by annexin V-PE and 7-AAD staining based by flow cytometry; settings: ht-29, 3 h
In short: (§1)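 After 3 h incubation, cells resuspended in complete medium and stained with annexin V-PE/7-AAD reagent for 20 min at room temperature in the dark. Flow cytometry sorted cells into viable, early apoptotic and late apoptotic/necrotic populations.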

[2] = target: T1, Integrin alpha-V/beta-6 (Homo sapiens, UniProt P06756+P18564); assay: Inhibition of fibronectin binding to alphaVbeta6 isolated form human HT-29 cells incubated for 1 hr by […] competitive solid-phase binding assay; assay type: tissue-based
[3] = target: T2, Integrin alpha-5/beta-1 (Homo sapiens, UniProt P05556+P08648); assay: Agonist activity at alpha5beta1 in human K562 cells assessed as increase in cell adhesion to fibronectin pre-incubated for 30 mins before fibronectin and further incubated for 1 hr by nitrophenyl-N-acetyl-beta-D-glucosaminide substrate based chromogenic assay
In short: (§2)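 Compound or methanol vehicle pre-incubated with cells for 30 min at room temperature. Cells then plated on wells coated overnight at 4 °C with fibronectin 10 µg/mL (SK-MEL-24, K562, HT-29) or fibrinogen 10 µg/mL (MCF7, HEL). Seeding was 50,000 cells/well, or 100000 for HEL. Adhesion ran 1 h at room temperature. Wells washed with 1% BSA/PBS. Adherent cells read by hexosaminidase substrate, absorbance 405 nm. Quadruplicate, at least three repeats.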

[4] = test system: K562; assay: Toxicity in human K562 cells assessed as induction of cell necrosis and/or apoptosis incubated for 3 hrs by annexin V-PE and 7-AAD staining based by flow cytometry; settings: k562, 3 h; in short: as §1
[5] = target: T3, Integrin alpha-V/beta-3 (Homo sapiens, UniProt P05106+P06756); assay: Antagonist activity at alphaVbeta3 in human SK-MEL-24 cells assessed as reduction in cell adhesion to fibronectin pre-incubated for 30 mins before fibronectin and further incubated for 1 hr by nitrophenyl-N-acetyl-beta-D-glucosaminide substrate based chromogenic assay
In short: as §2, with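 “BSA/PBS.” for “BSA/PBS. Adherent cells read by hexosaminidase substrate, absorbance 405 nm.”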

[6] = target: T4, Integrin alpha-IIb/beta-3 (Homo sapiens, UniProt P05106+P08514); assay: Antagonist activity at alpha2bbeta3 in human HEL cells assessed as reduction in cell adhesion to fibrinogen pre-incubated for 30 mins before fibrinogen and further incubated for 1 hr by nitrophenyl-N-acetyl-beta-D-glucosaminide substrate based chromogenic assay
In short: as §2, with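 “BSA/PBS.” for “BSA/PBS. Adherent cells read by hexosaminidase substrate, absorbance 405 nm.”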

[7] = target: T4, Integrin alpha-IIb/beta-3; assay: Agonist activity at alpha2bbeta3 in human HEL cells assessed as increase in cell adhesion to fibrinogen pre-incubated for 30 mins before fibrinogen and further incubated for 1 hr by nitrophenyl-N-acetyl-beta-D-glucosaminide substrate based chromogenic assay
In short: as §2, with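 “BSA/PBS.” for “BSA/PBS. Adherent cells read by hexosaminidase substrate, absorbance 405 nm.”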

[8] = target: T2, Integrin alpha-5/beta-1; assay: Agonist activity at alpha5beta1 in human K562 cells assessed as increase in cell adhesion to fibronectin pre-incubated for 30 mins and further incubated for 1 hr by nitrophenyl-N-acetyl-beta-D-glucosaminide substrate based chromogenic assay; settings: filed as agonist, time 90.0 min; in short: as §2
[9] = target: T2, Integrin alpha-5/beta-1; assay: Inhibition of fibronectin binding to alpha5beta1 isolated from human K562 cells incubated for 1 hr by […] competitive solid-phase binding assay; assay type: tissue-based
In short: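 Plates coated overnight at 4 °C in carbonate buffer pH 9.6 with fibronectin 0.5 µg/mL (αvβ3, αvβ6, α5β1), fibrinogen 10 µg/mL (αIIbβ3, αvβ5) or ICAM-1 (αLβ2). Blocked 1 h in buffer containing Ca/Mg/Mn 1 mM each and 1% BSA. Purified integrin (3–10 µg/mL) incubated with compound (10⁻⁴–10⁻¹⁰ M) 1 h at room temperature. Bound integrin detected with primary antibody then AlexaFluor488 secondary, Ex485/Em535. Duplicate, at least three repeats.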

[10] = target: T2, Integrin alpha-5/beta-1; assay: Agonist activity at alpha5beta1 in human K562 cells assessed as increase in cell adhesion to fibronectin at 10 ug/ml pre-incubated for 30 mins and further incubated for 1 hr in presence of integrin antagonist c(-RGDfV) by nitrophenyl-N-acetyl-beta-D-glucosaminide substrate based chromogenic assay; settings: dose 10.0 µg/ml, time 90.0 min
In short: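 Agonist-coated wells (10 µg/mL in methanol). Cells pre-treated 10 min before plating with neutralizing anti-α5, anti-αv or anti-α4 antibody (10 µg/mL), or pre-incubated with c(-RGDfV) (1 µM). K562 plated at 50,000/well and Jurkat E6.1 at 500,000/well. Adhesion quantified as in the standard assay.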

[11] = target: T1, Integrin alpha-V/beta-6; assay: Agonist activity at alphaVbeta6 in human HT-29 cells assessed as increase in cell adhesion to fibronectin pre-incubated for 30 mins before fibronectin and further incubated for 1 hr by nitrophenyl-N-acetyl-beta-D-glucosaminide substrate based chromogenic assay; in short: as §2
[12] = target: Integrin alpha-4/beta-1 (Homo sapiens, UniProt P05556+P13612); assay: Antagonist activity at alpha4beta1 in human Jurkat E6.1 cells assessed as reduction in cell adhesion to VCAM1 pre-incubated for 30 mins before VCAM1 and further incubated for 30 mins by […]; assay type: cell-based
[13] = target: T5, Integrin alpha-V/beta-5 (Homo sapiens, UniProt P06756+P18084); assay: Agonist activity at alphaVbeta5 in human MCF7 cells assessed as increase in cell adhesion to fibrinogen pre-incubated for 30 mins before fibrinogen and further incubated for 1 hr by nitrophenyl-N-acetyl-beta-D-glucosaminide substrate based chromogenic assay; in short: as §2
[14] = target: T2, Integrin alpha-5/beta-1; assay: Agonist activity at alpha5beta1 in human K562 cells assessed as assessed as increase in ERK1/2 phosphorylation at 1 to 100 nM by Western blot analysis; assay type: cell-based; settings: filed as agonist, dose 1-100 nM
[15] = test system: HEL; assay: Toxicity in human HEL cells assessed as induction of cell necrosis and/or apoptosis incubated for 3 hrs by annexin V-PE and 7-AAD staining based by flow cytometry; in short: as §1
[16] = target: T4, Integrin alpha-IIb/beta-3; assay: Agonist activity at alpha2bbeta3 in human K562 cells assessed as increase in cell adhesion to fibrinogen pre-incubated for 30 mins and further incubated for 1 hr in presence of alpha2bbeta3 antagonist Tirofiban by nitrophenyl-N-acetyl-beta-D-glucosaminide substrate based chromogenic assay; settings: time 90.0 min
[17] = test system: MCF7; assay: Toxicity in human MCF7 cells assessed as induction of cell necrosis and/or apoptosis incubated for 3 hrs by annexin V-PE and 7-AAD staining based by flow cytometry; settings: mcf7, 3 h; in short: as §1
[18] = target: T3, Integrin alpha-V/beta-3; assay: Inhibition of fibronectin binding to human recombinant alphaVbeta3 expressed in HEK293 cells incubated for 1 hr by […] competitive solid-phase binding assay; assay type: cell-based
[19] = target: T5, Integrin alpha-V/beta-5; assay: Antagonist activity at alphaVbeta5 in human MCF7 cells assessed as reduction in cell adhesion to fibrinogen pre-incubated for 30 mins before fibrinogen and further incubated for 1 hr by nitrophenyl-N-acetyl-beta-D-glucosaminide substrate based chromogenic assay
In short: as §2, with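 “BSA/PBS.” for “BSA/PBS. Adherent cells read by hexosaminidase substrate, absorbance 405 nm.”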

[20] = test system: SK-MEL-24; assay: Toxicity in human SK-MEL-24 cells assessed as induction of cell necrosis and/or apoptosis incubated for 3 hrs by annexin V-PE and 7-AAD staining based by flow cytometry; settings: sk-mel-24, 3 h; in short: as §1

Question: With `Cc1ccccc1NC(=O)N1C(=O)CC1CC(=O)NCC(=O)O` (stereo not given) as the compound, how does the Activity [1] read?
Answer: Non-Toxic

Question: What about the IC50 [2] of the same compound?
Answer: > 1000 nM

Question: What about the EC50 [3] of the same compound?
Answer: 9.9 nM

Question: What about the Activity [4] of the same compound?
Answer: Non-Toxic

Question: And the IC50 [5]?
Answer: > 5000 nM

Question: And the IC50 [6]?
Answer: > 5 µM

Question: And the EC50 [7]?
Answer: > 5 µM

Question: And the Activity [8]?
Answer: Dose-dependent effect

Question: And the IC50 [9]?
Answer: 52 nM

Question: And the Activity ([10]; filed as agonist)?
Answer: Active

Question: And the EC50 [11]?
Answer: > 5 µM

Question: And the IC50 [12]?
Answer: > 5000 nM

Question: What about the EC50 [13] of the same compound?
Answer: > 5 µM

Question: And the Activity [14]?
Answer: Dose-dependent effect

Question: And the Activity [15]?
Answer: Non-Toxic

Question: And the Activity ([16]; filed as agonist)?
Answer: Active

Question: What about the Activity [17] of the same compound?
Answer: Non-Toxic

Question: And the IC50 [18]?
Answer: > 1000 nM

Question: And the IC50 [19]?
Answer: > 5 µM

Question: And the Activity [20]?
Answer: Non-Toxic

Question: For `Nc1ccc(CNC(=O)N2C(=O)CC2CC(=O)O)cc1.O=C(O)C(F)(F)F` (stereo not given), which Activity [1] is on record?
Answer: Non-Toxic

Question: And the IC50 [2]?
Answer: > 1000 nM

Question: And the EC50 [3]?
Answer: 44.5 nM

Question: And the Activity [4]?
Answer: Non-Toxic

Question: And the IC50 [5]?
Answer: 71.7 nM

Question: And the IC50 [6]?
Answer: > 5 µM

Question: And the EC50 [7]?
Answer: > 5 µM

Question: What about the Activity [8] of the same compound?
Answer: Dose-dependent effect

Question: And the IC50 [9]?
Answer: 9.7 nM

Question: What about the Activity [10] of the same compound?
Answer: inactive

Question: And the EC50 [11]?
Answer: > 5 µM

Question: And the IC50 [12]?
Answer: 574 nM

Question: What about the EC50 [13] of the same compound?
Answer: > 5 µM

Question: And the Activity [14]?
Answer: Active

Question: What about the Activity [15] of the same compound?
Answer: Non-Toxic

Question: What about the Activity ([16]; filed as agonist) of the same compound?
Answer: Active

Question: What about the Activity [17] of the same compound?
Answer: Non-Toxic

Question: What about the IC50 [18] of the same compound?
Answer: 9.9 nM

Question: What about the IC50 [19] of the same compound?
Answer: > 5 µM

Question: What about the Activity [20] of the same compound?
Answer: Non-Toxic

Question: For `NCc1ccc(NC(=O)N2C(=O)CC2CC(=O)NCCC(=O)O)cc1.O=C(O)C(F)(F)F` (stereo not given), which Activity [1] is on record?
Answer: Non-Toxic

Question: And the IC50 [2]?
Answer: > 1000 nM

Question: And the EC50 [3]?
Answer: 6.7 nM

Question: What about the Activity [4] of the same compound?
Answer: Non-Toxic

Question: What about the IC50 [5] of the same compound?
Answer: > 5000 nM

Question: And the IC50 [6]?
Answer: 1.56 µM

Question: What about the EC50 [7] of the same compound?
Answer: 1.56 µM

Question: And the Activity [8]?
Answer: Dose-dependent effect

Question: What about the IC50 [9] of the same compound?
Answer: 5.5 nM

Question: What about the Activity ([10]; filed as agonist) of the same compound?
Answer: Active

Question: And the EC50 [11]?
Answer: > 5 µM

Question: What about the IC50 [12] of the same compound?
Answer: > 5000 nM

Question: And the EC50 [13]?
Answer: > 5 µM

Question: What about the Activity [14] of the same compound?
Answer: Dose-dependent effect

Question: And the Activity [15]?
Answer: Non-Toxic

Question: What about the Activity [16] of the same compound?
Answer: inactive

Question: What about the Activity [17] of the same compound?
Answer: Non-Toxic

Question: And the IC50 [18]?
Answer: > 1000 nM

Question: And the IC50 [19]?
Answer: > 5 µM

Question: What about the Activity [20] of the same compound?
Answer: Non-Toxic
